From PubChem
An excerpt weighted towards active compounds, which were near 1.8% of everything screened.
CAL PDZ FP-1 = human CAL PDZ-peptide interaction inhibition; Q9HD26; purified CAL PDZ, TMR-peptide fluorescence polarization, 1 h; inhibition, % at 20 µM; hit rate 0.02% among 330,000; AID 504414;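 active means highest replicate inhibition of at least 40%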;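 further: plate controls were DMSO neutral control wells for no effect and unlabeled competitor peptide control wells for full effect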
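Read-out basis: mP drop reported as inhibition | Assay system: Tagged CAL PDZ protein CerCALP, purified | Benchmarks: Unlabelled peptide for full inhibition, DMSO wells as neutral | Schedule: 1 h incubation at room temperature before polarization reading | Buffer or medium: Sodium phosphate/NaCl buffer pH 7.4 with TCEP, IgG, Thesit | Doses: Single point, 20 µM | Measured by: Fluorescence polarization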
GRK2 aptamer HTS = blocks RNA aptamer binding to human GRK2. P25098. bead flow cytometry, FAM-aptamer displacement from GRK2. inhibition of aptamer binding, % at 10 µM. hit rate 0.59% among 330,000;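 active means inhibition of aptamer binding above 40%, roughly 3 SD of noise, on plates passing a quality check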;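 further: median bead fluorescence of bound FAM aptamer so fluorescent compounds give negative values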
ARNT TACC3 PPI = disruptors of human ARNT/TACC3 interaction | AID 623870 | inhibition, % at 9.99 µM | hit rate 0.66% among 390,000 | AlphaScreen His-ARNT PAS-B/GST-TACC3 binding, luminescence; TACC3 fragment carries E629A point mutation | Q9Y6A5;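 active means mean inhibition of replicates at least 50% and at least half of replicates each reaching 50%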;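 further: 0% = complete ARNT plus TACC3 wells and 100% = ARNT alone without TACC3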
DDE Tn6 FP inh = DD(E)-Tn6 binding inhibition, primary FP screen | Fibrin DD(E) TRITC-Tn6 fluorescence polarization displacement | inhibition, % at 8.3 µM | hit rate 0.21% among 370,000 | AID 720509;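 active means inhibition above a per-campaign cutoff: mean of compounds within control limits plus 3 SD, cut at about 15% in these data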;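 further: 0% = median of all compound wells on the plate and 100% = blocking peptide control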
Target sequence (P02675 whole entry, looked up): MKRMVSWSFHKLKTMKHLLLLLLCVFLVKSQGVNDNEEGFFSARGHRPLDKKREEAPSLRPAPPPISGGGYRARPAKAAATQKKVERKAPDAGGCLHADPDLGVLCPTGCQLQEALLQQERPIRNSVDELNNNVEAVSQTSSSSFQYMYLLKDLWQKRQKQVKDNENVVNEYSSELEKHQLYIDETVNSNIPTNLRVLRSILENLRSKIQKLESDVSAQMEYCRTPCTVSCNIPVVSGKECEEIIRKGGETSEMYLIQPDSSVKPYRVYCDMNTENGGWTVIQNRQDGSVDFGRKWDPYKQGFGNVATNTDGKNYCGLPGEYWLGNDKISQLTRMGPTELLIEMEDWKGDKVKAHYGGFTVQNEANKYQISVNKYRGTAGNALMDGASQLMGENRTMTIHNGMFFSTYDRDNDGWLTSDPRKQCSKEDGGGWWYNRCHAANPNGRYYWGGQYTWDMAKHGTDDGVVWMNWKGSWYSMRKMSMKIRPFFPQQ
DDE Tn7 FP inh = disrupts Tn7 cyclic peptide binding to fibrin D-Dimer-E complex; P02675; FP displacement of FITC-Tn7 peptide from fibrin DD(E); 0% = median of compound wells per plate; inhibition, % at 8.3 µM; hit rate 0.13% among 370,000;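 active means inhibition above the mean of compounds falling within the control limits plus 3 SD of them, cut at about 14% in these data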;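 further: 0% = plate median of compound wells and 100% = 10 µM Aha-Tn7 peptide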
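Assay system: Human fibrin DD(E) protein | Medium: Tris buffer with calcium and detergent, pH 7.8 | Reagent: 0.1 µM fluorescent Tn7 | Compound dosing: Single point at 8.3 µM | Times: 10 min preincubation, 3 h with tracer, room temperature | Detection: Fluorescence polarization of the labelled Tn7 tracer | Controls: Aha-Tn7 high control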
CAL PDZ FP-2 = blocks peptide binding to the human CAL PDZ domain; Q9HD26; hit rate 0.92% among 300,000; inhibition, % at 24.9 µM; purified CAL PDZ, TMR-peptide fluorescence polarization, 1 h;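 active means mean inhibition of at least 30% with at least half of replicates also reaching 30%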;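 further: 0% = DMSO neutral control and 100% = excess unlabeled competitor peptide PRC23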
Starred values were filed as active, the others as inactive; ! = a repeat was not active.

What do the screens show for `CCC(CO)Oc1cc(NCc2ccccc2)c2ncn(C(C)C)c2c1` (stereo not given)?
CAL PDZ FP-1: -0.5; GRK2 aptamer HTS: 1.0; ARNT TACC3 PPI: 40.6*!; DDE Tn6 FP inh: 0.6; DDE Tn7 FP inh: -1.5; CAL PDZ FP-2: 0.2

How did C=CCOc1ccc(C(=O)/C=C2/C(=O)Nc3ccccc32)cc1 do in these assays?
CAL PDZ FP-1: 0.8; GRK2 aptamer HTS: 12.0; ARNT TACC3 PPI: -6.1; DDE Tn6 FP inh: -11.5; DDE Tn7 FP inh: -5.7; CAL PDZ FP-2: -6.3

Results for C[C@@H]1CCCCO[C@H](CN(C)C(=O)c2ccncc2)[C@H](C)CN([C@H](C)CO)C(=O)c2cc(NS(=O)(=O)c3ccc(Cl)cc3)ccc2O1 ?
ARNT TACC3 PPI: 7.5

What do the screens show for `O=C(C[C@H]1C[C@@H]2c3cc(NC(=O)NC4CCCCC4)ccc3O[C@@H]2[C@@H](CO)O1)NCc1cccnc1`?
ARNT TACC3 PPI: 3.0

Results for O=C(NC(=S)NNC(=O)c1cnccn1)c1ccc(F)cc1 ?
CAL PDZ FP-1: 0.3; GRK2 aptamer HTS: 0.0; ARNT TACC3 PPI: 67.7*; DDE Tn6 FP inh: 3.7; DDE Tn7 FP inh: -4.8; CAL PDZ FP-2: 0.3

How did COC(=O)CNC(=O)CCC(=O)N1CCN(C(c2ccccc2)c2ccccc2)CC1 do in these assays?
CAL PDZ FP-1: -0.3; GRK2 aptamer HTS: 0.0; ARNT TACC3 PPI: 0.4; DDE Tn6 FP inh: -13.0; DDE Tn7 FP inh: 5.9; CAL PDZ FP-2: -3.3

Results for O=C(Nc1ccc(N2CCOCC2)c(Cl)c1)c1ncn[nH]1 ?
CAL PDZ FP-1: -0.4; GRK2 aptamer HTS: 3.0; ARNT TACC3 PPI: 58.1*; DDE Tn6 FP inh: -3.0; DDE Tn7 FP inh: 9.6; CAL PDZ FP-2: -1.1

What do the screens show for `C[C@@H]1CN([C@@H](C)CO)C(=O)c2cc(-c3ccc(F)cc3)cnc2O[C@H]1CN(C)Cc1ccc(C(=O)O)cc1`?
ARNT TACC3 PPI: -0.7

How did NNc1nc(-c2ccccc2)c2ccccc2n1 do in these assays?
CAL PDZ FP-1: -4.0; GRK2 aptamer HTS: 4.0; ARNT TACC3 PPI: 24.9; DDE Tn6 FP inh: 5.9; DDE Tn7 FP inh: 11.5; CAL PDZ FP-2: -2.1

Results for O=C(NC1CCCC1)C(c1ccccn1)N(Cc1ccc(F)cc1)C(=O)c1csnn1 (stereo not given) ?
CAL PDZ FP-1: -0.7; GRK2 aptamer HTS: 0.0; ARNT TACC3 PPI: 1.2; DDE Tn6 FP inh: 5.6; DDE Tn7 FP inh: 3.8; CAL PDZ FP-2: 51.4*

What do the screens show for `COc1cccc(/C=N/N2C(=O)CSC2=S)c1O`?
CAL PDZ FP-1: 0.8; GRK2 aptamer HTS: 1.0; ARNT TACC3 PPI: 67.0*; DDE Tn6 FP inh: -5.0; DDE Tn7 FP inh: 0.7; CAL PDZ FP-2: -3.9

Results for O=C1NC(=O)/C(=C/c2ccc(N3CCOCC3)o2)N1 ?
CAL PDZ FP-1: -0.8; GRK2 aptamer HTS: 21.0; ARNT TACC3 PPI: -4.5; DDE Tn6 FP inh: 2.4; DDE Tn7 FP inh: -4.7; CAL PDZ FP-2: 31.1*

How did CN(C)c1ccc(C(=S)N2CCN(c3ccccc3)CC2)cc1 do in these assays?
GRK2 aptamer HTS: 0.0; ARNT TACC3 PPI: -7.0; DDE Tn6 FP inh: 4.8; DDE Tn7 FP inh: 6.5; CAL PDZ FP-2: 50.5*

How did O=C(N[C@@H]1CC[C@@H](CCn2cc(C3(O)CCCC3)nn2)O[C@H]1CO)C1CCC1 do in these assays?
ARNT TACC3 PPI: -7.4

What do the screens show for `C[C@@H]1CN([C@@H](C)CO)C(=O)c2cccc(NC(=O)Nc3ccccc3)c2O[C@H]1CN(C)Cc1ccc(C(=O)O)cc1`?
ARNT TACC3 PPI: -0.3

Results for CCN(C(=O)CCc1ccccc1)C1CCCCC1 ?
CAL PDZ FP-1: 0.1; GRK2 aptamer HTS: 0.0; ARNT TACC3 PPI: -15.3; DDE Tn6 FP inh: 0.7; DDE Tn7 FP inh: 3.7; CAL PDZ FP-2: 63.9*

How did Cc1c(Cl)cccc1NC(=O)C1CCN(S(C)(=O)=O)CC1 do in these assays?
CAL PDZ FP-1: -1.2; GRK2 aptamer HTS: 1.0; ARNT TACC3 PPI: 0.1; DDE Tn6 FP inh: -7.8; DDE Tn7 FP inh: 0.3; CAL PDZ FP-2: -1.2

What do the screens show for `COc1cccc(C(=O)Nc2ccc3c(c2)C(=O)N(C)[C@@H]2CC[C@H](CC(=O)NCCCN4CCOCC4)O[C@@H]2CO3)c1`?
ARNT TACC3 PPI: -3.9

How did Cc1cn([C@H]2C[C@H](O)[C@@H](/C=C/C(=O)NCc3ccco3)O2)c(=O)[nH]c1=O do in these assays?
DDE Tn6 FP inh: -5.2; DDE Tn7 FP inh: 3.0

Results for Oc1ccccc1/C=N/Nc1nn[nH]n1 ?
CAL PDZ FP-1: 0.9; GRK2 aptamer HTS: 1.0; ARNT TACC3 PPI: 71.9*; DDE Tn6 FP inh: 4.3; DDE Tn7 FP inh: 6.2; CAL PDZ FP-2: -4.4

What do the screens show for `COc1cc(N)c2ncccc2c1OC`?
CAL PDZ FP-1: 1.8; ARNT TACC3 PPI: 23.0; DDE Tn6 FP inh: 4.2; DDE Tn7 FP inh: -1.8; CAL PDZ FP-2: -4.4

How did C(=N\Nc1nc2ccccc2[nH]1)/c1ccccc1 do in these assays?
CAL PDZ FP-1: 1.9; GRK2 aptamer HTS: 0.0; ARNT TACC3 PPI: 1.2; DDE Tn6 FP inh: -8.5; DDE Tn7 FP inh: 4.1; CAL PDZ FP-2: -0.4

How did CC1CCN(C(=O)COC(=O)Cn2cnc3c2c(=O)n(C)c(=O)n3C)CC1 do in these assays?
CAL PDZ FP-1: -0.6; GRK2 aptamer HTS: 1.0; ARNT TACC3 PPI: -21.9; DDE Tn6 FP inh: 2.5; DDE Tn7 FP inh: 0.5; CAL PDZ FP-2: -3.2

How did NC(=O)/C(=C\c1ccncc1)c1cccc2ccccc12 do in these assays?
CAL PDZ FP-1: -0.7; GRK2 aptamer HTS: 1.0; ARNT TACC3 PPI: -6.9; DDE Tn6 FP inh: -2.8; DDE Tn7 FP inh: 0.9; CAL PDZ FP-2: 73.9*

What do the screens show for `C[C@@H]1CN([C@@H](C)CO)C(=O)c2cc(NC(=O)c3ccncc3)ccc2O[C@H]1CN(C)S(=O)(=O)c1cccs1`?
ARNT TACC3 PPI: 1.6

How did C[C@]12c3[nH]c4cc(-c5ccco5)ccc4c3CCN1C(=O)[C@@H](CC(=O)NCCCn1ccnc1)C[C@@H]2C(=O)N1CCCCC1 do in these assays?
CAL PDZ FP-1: -0.9; GRK2 aptamer HTS: 52.0*; ARNT TACC3 PPI: 8.3; DDE Tn6 FP inh: 2.2; DDE Tn7 FP inh: 2.3; CAL PDZ FP-2: 2.4

Results for C=CCOc1ccccc1C(=O)/C=C1/C(=O)Nc2ccccc21 ?
GRK2 aptamer HTS: 9.0; ARNT TACC3 PPI: 11.8; DDE Tn6 FP inh: -1.0; DDE Tn7 FP inh: 0.1; CAL PDZ FP-2: 70.3*

What do the screens show for `CCOc1ccc(NC(=S)N(CCN2CCOCC2)Cc2cc3cc4c(cc3[nH]c2=O)OCO4)cc1`?
CAL PDZ FP-1: -0.3; GRK2 aptamer HTS: 0.0; ARNT TACC3 PPI: -1.7; DDE Tn6 FP inh: -0.2; DDE Tn7 FP inh: 1.3; CAL PDZ FP-2: 63.3*

Results for CC(=O)Nc1ccccc1NC(=O)C/C(C)=N/NC(=O)c1ccccn1 ?
CAL PDZ FP-1: -2.4; GRK2 aptamer HTS: 0.0; DDE Tn6 FP inh: 5.2; DDE Tn7 FP inh: -9.8; CAL PDZ FP-2: -1.9

What do the screens show for `COC(=O)c1sc(-c2ccc(Cl)cc2)cc1NC(=O)COCC(=O)O`?
CAL PDZ FP-1: -3.6; GRK2 aptamer HTS: 0.0; ARNT TACC3 PPI: 1.3; DDE Tn6 FP inh: -4.1; DDE Tn7 FP inh: -6.8; CAL PDZ FP-2: 47.9*

Results for C[C@H](CO)N1C[C@H](C)[C@H](CN(C)Cc2ccc3c(c2)OCO3)Oc2c(NS(=O)(=O)c3cn(C)cn3)cccc2C1=O ?
ARNT TACC3 PPI: -4.1

How did CCN(CC(=O)Nc1c(F)cccc1F)C(=O)CSCC(=O)Nc1cccc(C)c1 do in these assays?
CAL PDZ FP-1: 0.0; GRK2 aptamer HTS: 0.0; ARNT TACC3 PPI: 6.8; DDE Tn6 FP inh: 3.9; DDE Tn7 FP inh: 2.4; CAL PDZ FP-2: 77.8*

What do the screens show for `Cc1ccccc1Cn1cc(CN2[C@@H](CC(C)C)COc3cc(Br)ccc3S2(=O)=O)nn1`?
DDE Tn6 FP inh: -1.6; DDE Tn7 FP inh: -2.2
